For data set [1], the target named is T1, Neuromedin-U receptor 1 (Homo sapiens) (UniProt Q9HB89).
T1 sequence (whole entry): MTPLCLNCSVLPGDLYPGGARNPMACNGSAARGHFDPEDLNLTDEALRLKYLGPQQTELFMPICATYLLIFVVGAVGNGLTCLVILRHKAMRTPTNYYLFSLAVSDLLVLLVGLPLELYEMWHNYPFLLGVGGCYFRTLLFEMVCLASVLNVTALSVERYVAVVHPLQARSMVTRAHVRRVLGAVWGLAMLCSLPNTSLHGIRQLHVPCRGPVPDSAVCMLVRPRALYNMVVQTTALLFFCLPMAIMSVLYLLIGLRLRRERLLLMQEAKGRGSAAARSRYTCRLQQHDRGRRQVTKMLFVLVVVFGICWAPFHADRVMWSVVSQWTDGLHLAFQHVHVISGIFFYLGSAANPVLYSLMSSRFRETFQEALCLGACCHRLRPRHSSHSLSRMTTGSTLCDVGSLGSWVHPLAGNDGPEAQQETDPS
Briefly: Agonist activity at human NMUR1 expressed in CHO cells assessed as intracellular calcium flux at 1 and 10 nM by Fluo-4 AM dye based fluorometric imaging method relative to 1000 nM human neuromedin U. In kind it is functional, cell-based. (A change in cytosolic calcium serves as a functional read-out for many receptors and channels.)

For data set [2], the target named is T2, Neuromedin-U receptor 2 (Homo sapiens, UniProt Q9GZQ4). Briefly: Agonist activity at human NMUR2 expressed in CHO cells assessed as intracellular calcium flux at by Fluo-4 AM dye based fluorometric imaging method. In kind it is functional, cell-based. The essentials: (§1)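 Dose–response Ca2+ mobilization in CHO cells stably expressing human NMUR1 or NMUR2. Peptides run at 10^-12–10^-6 M with hNMU as reference. EC50 and intrinsic activity derived from the curves. Triplicate determinations.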

For data set [3], the target named is T3, Neuromedin-U receptor 1 (Homo sapiens, UniProt Q9HB89).
T3 sequence (Q9HB89 whole entry): T1 sequence (whole entry)
Briefly: Agonist activity at human NMUR1 expressed in CHO cells assessed as intracellular calcium flux at by Fluo-4 AM dye based fluorometric imaging method. In kind it is functional, cell-based. The essentials:
as §1

Data set [4] has as its system Serum. Description: Drug metabolism in 25% rat serum assessed as cleavage at Phe(2)-Arg(3) site at 1 mM at 37 degC by RP-HPLC method. In kind it is ADME, cell-free. To be noted: 1000 µM. An outline of the steps:
(§2)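 Peptides incubated in 25% rat serum at 37 °C and sampled over time (10, 30, 60 min). Samples extracted on Sep-Pak C18 cartridges and analysed by C18 RP-HPLC with UV detection at 220 nm. Metabolites identified by mass spectrometry. Recovery of intact peptide measured at 10 or 60 min, in triplicate.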

Data set [5] concerns the target T2, Neuromedin-U receptor 2. Description: Agonist activity at human NMUR2 expressed in CHO cells assessed as intracellular calcium flux at 1 and 10 nM by Fluo-4 AM dye based fluorometric imaging method relative to 1000 nM human neuromedin U. In kind it is functional, cell-based.
The target of data set [6] is T2, Neuromedin-U receptor 2. Description: Intrinsic agonist activity at human NMUR2 expressed in CHO cells assessed as intracellular calcium flux at by Fluo-4 AM dye based fluorometric imaging method. In kind it is functional, cell-based. An outline of the steps:
as §1

Data set [7] is described as follows: Drug metabolism in 25% rat serum assessed as drug recovery at 1 mM incubated for 10 mins at 37 degC by RP-HPLC method. Particulars: read-out: Drug recovery. The data set is classed as ADME, cell-free. The essentials:
as §2

Data set [8] deals with Serum. Description: Drug metabolism in 25% rat serum assessed as cleavage at Arg(5)-Asn(6) site at 1 mM at 37 degC by RP-HPLC method. The data set is classed as ADME, cell-free. To be noted: 1000 µM. The essentials:
as §2

For data set [9], the system named is Serum. Description: Drug degradation in 25% human serum at 1 mM at 37 degC by RP-HPLC method. Particulars: 1000 µM, TDE = time-dependent effect. In kind it is ADME, cell-free.
The target of data set [10] is T1, Neuromedin-U receptor 1 (Homo sapiens). Description: Intrinsic agonist activity at human NMUR1 expressed in CHO cells assessed as intracellular calcium flux at by Fluo-4 AM dye based fluorometric imaging method. In kind it is functional, cell-based. The essentials: as §1

Active and inactive are the calls of the source. The calls are words filed in the database; no cut-off is given here. Non-standard residues stand in square brackets, D forms with d. Residues, ends and D or L forms follow the SMILES beside them. *: point of attachment. Phe(4-F) = N[C@@H](Cc1ccc(F)cc1)C(=O)O; Acetyl(2-thienyl) = O=C(Cc1cccs1)*

T2 sequence (Q9GZQ4 whole entry): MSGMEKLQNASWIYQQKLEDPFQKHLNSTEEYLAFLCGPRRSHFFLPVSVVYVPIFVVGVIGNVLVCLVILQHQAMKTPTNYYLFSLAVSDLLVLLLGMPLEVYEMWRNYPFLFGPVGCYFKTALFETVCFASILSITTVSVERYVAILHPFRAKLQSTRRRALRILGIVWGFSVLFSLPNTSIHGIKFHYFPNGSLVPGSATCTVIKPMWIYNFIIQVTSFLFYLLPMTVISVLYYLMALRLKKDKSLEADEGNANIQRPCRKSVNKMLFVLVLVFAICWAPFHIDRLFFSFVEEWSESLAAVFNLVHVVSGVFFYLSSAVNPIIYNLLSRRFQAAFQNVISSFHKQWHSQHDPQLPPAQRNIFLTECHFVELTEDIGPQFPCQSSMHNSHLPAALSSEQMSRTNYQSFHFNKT

With `N=C(N)NCCC[C@H](NC(=O)[C@@H]1CCCN1C(=O)[C@H](CCCNC(=N)N)NC(=O)[C@H](Cc1ccc(F)cc1)NC(=O)[C@H](Cc1c[nH]c2ccccc12)NC(=O)Cc1cccs1)C(=O)N[C@@H](CC(N)=O)C(N)=O` ({Acetyl(2-thienyl)}-W[Phe(4-F)]RPRN-NH2), the outcome in data set [1] and in data set [5] was Active. The EC50 was 2.6 nM in data set [2] and 0.083 nM in data set [3]. For the same compound, the Drug metabolism entry in [4] and in data set [8] was “metabolite_detected” in each case. For the same compound, the Intrinsic activity in [6] was 82%; in data set [10], 95%. For the same compound, the remaining at 10 min, 1000 µM in data set [7] was determined as 42.7%. In addition, the Drug degradation entry in data set [9] was “tde”.

A word on the EC50: it is the concentration that produces a half-maximal response.
